The source made the active and inactive calls. The rule behind the calls is not given here.
Key:
[1] = tested on: RAW264.7; test: Antiinflammatory activity against mouse RAW264.7 cells assessed as reduction in LPS-stimulated ROS production at 20 uM pretreated for 1 hrs followed by LPS addition and measured after 24 hrs by DCFH-DA dye based fluorescence assay; assay type: functional, cell-based
How it was run: (§1)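 RAW264.7 cells at about 1×10^4 cells/well, grown 12 h, pretreated 1 h, then LPS 1 μg/mL for 24 h. Loaded with DCFH-DA at 100 μM final in FBS-free medium, 30 min at 37°C. After washing, fluorescence read at Ex 485/Em 520 nm on a plate reader; confocal imaging done in parallel dishes.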

[2] = target: T1, Prostaglandin G/H synthase 1 (Ovis aries) (UniProt P05979); test: Inhibition of ovine COX1 at 30 uM using arachidonic acid as substrate pretreated for 5 mins followed by substrate addition and measured after 2 mins by fluorescence based enzyme immunoassay
T1 sequence (whole entry): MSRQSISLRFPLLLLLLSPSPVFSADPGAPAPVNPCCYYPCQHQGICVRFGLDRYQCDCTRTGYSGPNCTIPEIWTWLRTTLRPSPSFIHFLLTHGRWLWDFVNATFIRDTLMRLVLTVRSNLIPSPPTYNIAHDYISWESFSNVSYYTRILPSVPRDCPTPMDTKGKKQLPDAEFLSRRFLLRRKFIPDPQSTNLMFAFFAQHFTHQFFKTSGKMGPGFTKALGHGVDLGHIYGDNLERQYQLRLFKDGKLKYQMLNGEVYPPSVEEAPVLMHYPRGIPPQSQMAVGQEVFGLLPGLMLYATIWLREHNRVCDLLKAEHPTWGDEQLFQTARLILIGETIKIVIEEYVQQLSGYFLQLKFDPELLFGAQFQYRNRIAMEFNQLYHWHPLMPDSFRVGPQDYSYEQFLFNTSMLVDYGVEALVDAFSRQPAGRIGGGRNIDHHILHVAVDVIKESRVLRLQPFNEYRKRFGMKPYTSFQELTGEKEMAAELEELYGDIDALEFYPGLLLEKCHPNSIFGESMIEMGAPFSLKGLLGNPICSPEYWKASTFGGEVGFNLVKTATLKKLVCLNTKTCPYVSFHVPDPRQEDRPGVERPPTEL

[3] = target: T2, Prostaglandin G/H synthase 2 (Homo sapiens) (UniProt P35354); test: Inhibition of recombinant human COX2 at 30 uM using arachidonic acid as substrate pretreated for 5 mins followed by substrate addition and measured after 2 mins by fluorescence based enzyme immunoassay
T2 sequence (whole entry): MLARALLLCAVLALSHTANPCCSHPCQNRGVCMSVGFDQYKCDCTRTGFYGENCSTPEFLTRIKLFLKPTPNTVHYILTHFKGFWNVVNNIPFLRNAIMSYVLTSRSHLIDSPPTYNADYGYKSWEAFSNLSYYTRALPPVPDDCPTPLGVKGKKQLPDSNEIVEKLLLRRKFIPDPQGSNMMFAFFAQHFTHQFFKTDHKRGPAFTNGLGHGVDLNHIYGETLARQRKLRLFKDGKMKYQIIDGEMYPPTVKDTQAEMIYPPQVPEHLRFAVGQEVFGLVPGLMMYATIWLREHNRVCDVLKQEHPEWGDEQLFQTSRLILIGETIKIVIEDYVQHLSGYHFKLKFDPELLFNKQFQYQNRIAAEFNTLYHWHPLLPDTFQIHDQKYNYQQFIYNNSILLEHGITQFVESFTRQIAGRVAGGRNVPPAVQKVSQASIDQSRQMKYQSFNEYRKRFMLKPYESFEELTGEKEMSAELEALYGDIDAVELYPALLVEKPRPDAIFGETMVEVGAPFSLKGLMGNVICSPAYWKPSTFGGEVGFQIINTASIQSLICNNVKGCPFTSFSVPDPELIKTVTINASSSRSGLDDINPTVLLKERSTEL

[4] = tested on: RAW264.7; test: Antiinflammatory activity against mouse RAW264.7 cells assessed as downregulation of LPS-stimulated COX2 protein expression at 10 uM pretreated for 1 hrs followed by LPS addition and measured after 24 hrs by Western blot analysis; assay type: functional, cell-based
How it was run: (§2)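 RAW264.7 macrophages (DMEM, 10% heat-inactivated FBS, 37 °C, 5% CO2) pretreated with compound, then cultured with or without LPS 1 µg/mL for 24 h. Lysates in buffer with protease/phosphatase inhibitors, BCA-normalised, 10% SDS-PAGE, PVDF transfer, milk/TBS-T block, primary antibody overnight at 4 °C, HRP anti-rabbit secondary, chemiluminescence. Dexamethasone 10 µM positive control; mean ± SD of three independent experiments.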

[5] = tested on: RAW264.7; test: Antiinflammatory activity against mouse RAW264.7 cells assessed as downregulation of LPS-stimulated iNOS protein expression at 10 uM pretreated for 1 hrs followed by LPS addition and measured after 24 hrs by Western blot analysis; assay type: functional, cell-based; how it was run: as §2
[6] = target: T3, I-kappa-B kinase (Mus musculus) (UniProt Q60680+O88351+O88522); test: Inhibition of LPS-stimulated IKK phosphorylation in mouse RAW264.7 cells assessed as decrease in IkappaBalpha phosphorylation level at 5 to 20 uM pretreated for 1 hrs followed by LPS addition and measured after 30 mins by Western blot analysis; assay type: cell-based
[7] = target: T4, Prostaglandin G/H synthase 2 (Mus musculus) (UniProt Q05769); test: Inhibition of COX2 in mouse RAW264.7 cells assessed as decrease in LPS-stimulated PGE2 production pretreated for 1 hrs followed by LPS addition and measured after 24 hrs by sandwich ELISA; assay type: cell-based
T4 sequence (whole entry): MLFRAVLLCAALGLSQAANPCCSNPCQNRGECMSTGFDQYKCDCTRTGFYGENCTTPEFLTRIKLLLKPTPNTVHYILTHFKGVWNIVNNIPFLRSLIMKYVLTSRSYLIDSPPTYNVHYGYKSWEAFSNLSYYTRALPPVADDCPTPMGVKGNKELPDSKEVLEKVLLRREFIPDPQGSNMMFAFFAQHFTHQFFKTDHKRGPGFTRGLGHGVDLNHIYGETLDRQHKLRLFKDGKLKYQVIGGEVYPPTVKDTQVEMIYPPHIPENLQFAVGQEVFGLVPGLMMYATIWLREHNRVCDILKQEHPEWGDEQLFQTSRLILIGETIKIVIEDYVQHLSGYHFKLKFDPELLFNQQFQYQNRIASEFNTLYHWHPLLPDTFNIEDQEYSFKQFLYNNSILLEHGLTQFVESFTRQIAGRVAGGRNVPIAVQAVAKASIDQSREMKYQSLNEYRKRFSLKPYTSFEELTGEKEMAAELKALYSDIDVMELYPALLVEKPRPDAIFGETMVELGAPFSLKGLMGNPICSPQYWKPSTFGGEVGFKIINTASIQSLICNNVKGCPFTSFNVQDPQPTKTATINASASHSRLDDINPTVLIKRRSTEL
How it was run: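 RAW264.7 cells at about 1×10^4 cells/well, grown 12 h. Pretreated 1 h at 2.5, 5 or 10 μM, then stimulated with LPS 100 ng/mL for 24 h. PGE2 in the medium measured by PGE2 express ELISA, absorbance at 415 nm. Representative of three independent experiments.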

[8] = tested on: RAW264.7; test: Antiinflammatory activity against mouse RAW264.7 cells assessed as decrease in LPS-stimulated TNFalpha production pretreated for 1 hrs followed by LPS addition and measured after 24 hrs by sandwich ELISA; assay type: functional, cell-based
[9] = tested on: RAW264.7; test: Antiinflammatory activity against mouse RAW264.7 cells assessed as reduction in LPS-stimulated ROS production pretreated for 1 hrs followed by LPS addition and measured after 24 hrs by DCFH-DA dye based fluorescence assay; assay type: functional, cell-based; how it was run: as §1
[10] = Cytotoxicity against rat Ac2F cells assessed as reduction in cell viability up to 50 uM incubated of WST assay; assay type: cell-based
How it was run: (§3)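 Cells seeded at 1.0×10^4 cells/well, grown 12 h in DMEM with 10% FBS, then exposed 24 h to 10, 25 or 50 μM; medium-only controls. WST reagent added for 1 h at 37°C and absorbance read at 450 nm. Cells in exponential phase.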

[11] = tested on: RAW264.7; test: Antiinflammatory activity against mouse RAW264.7 cells assessed as decrease in LPS-stimulated IL6 production pretreated for 1 hrs followed by LPS addition and measured after 24 hrs by sandwich ELISA; assay type: functional, cell-based
How it was run: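 RAW264.7 cells seeded at about 1×10^4 cells/well and grown 12 h. Pretreated 1 h with 2.5, 5 or 10 μM, then LPS 100 ng/mL added: 24 h for IL-6, 3 h for TNF-α. Cytokines in the medium quantified by sandwich ELISA, A450. Representative of three independent experiments.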

[12] = tested on: RAW264.7; test: Antiinflammatory activity against mouse RAW264.7 cells assessed as downregulation of LPS-stimulated COX2 protein expression at 20 uM pretreated for 1 hrs followed by LPS addition and measured after 24 hrs by Western blot analysis; assay type: functional, cell-based
How it was run: (§4)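 Cells treated at various concentrations, then cultured with or without LPS (1 µg/mL) for 24 h; dexamethasone 10 µM as positive control. Lysates taken in buffer with protease/phosphatase inhibitors and protein quantified by BCA. Equal protein run on 10% SDS-PAGE, transferred to PVDF, blocked in TBS-T/5% milk, then primary antibodies overnight at 4°C and HRP anti-rabbit secondary. Mean ± SD, n=3.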

[13] = target: T3, I-kappa-B kinase (Mus musculus); test: Inhibition of LPS-stimulated IKK phosphorylation in mouse RAW264.7 cells at 5 to 20 uM pretreated for 1 hrs followed by LPS addition and measured after 30 mins by Western blot analysis; assay type: cell-based
[14] = tested on: RAW264.7; test: Antiinflammatory activity against mouse RAW264.7 cells assessed as downregulation of LPS-stimulated iNOS protein expression pretreated for 1 hrs followed by LPS addition and measured after 24 hrs by Western blot analysis; assay type: functional, cell-based; how it was run: as §4
[15] = target: Transcription factor p65 (Mus musculus) (UniProt Q04207); test: Inhibition of LPS-induced NFkappaB p65 nuclear translocation in mouse RAW264.7 cells at 20 uM preincubated for 1 hrs followed by LPS-stimulation and measured after 24 hrs by DAPI staining based confocal microscopic method; assay type: cell-based
Chain of Transcription factor p65 (Mus musculus) (Q04207 whole entry): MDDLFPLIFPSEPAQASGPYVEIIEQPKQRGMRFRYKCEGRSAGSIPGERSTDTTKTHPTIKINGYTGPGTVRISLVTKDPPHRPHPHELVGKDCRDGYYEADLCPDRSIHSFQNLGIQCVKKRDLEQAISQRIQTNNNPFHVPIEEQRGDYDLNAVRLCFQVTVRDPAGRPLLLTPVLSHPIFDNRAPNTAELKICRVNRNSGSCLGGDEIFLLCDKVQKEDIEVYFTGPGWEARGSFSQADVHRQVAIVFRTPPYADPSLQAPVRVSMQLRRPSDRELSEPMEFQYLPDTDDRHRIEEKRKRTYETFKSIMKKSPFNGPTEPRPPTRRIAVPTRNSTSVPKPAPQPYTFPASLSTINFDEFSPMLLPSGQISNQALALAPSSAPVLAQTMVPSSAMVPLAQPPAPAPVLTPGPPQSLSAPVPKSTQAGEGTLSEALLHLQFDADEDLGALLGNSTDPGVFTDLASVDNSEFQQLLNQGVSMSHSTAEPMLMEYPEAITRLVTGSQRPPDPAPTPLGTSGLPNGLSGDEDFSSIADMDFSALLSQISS

[16] = tested on: L929; test: Cytotoxicity against mouse L929 cells assessed as reduction in cell viability up to 50 uM incubated of WST assay; assay type: cell-based; how it was run: as §3
[17] = tested on: RAW264.7; test: Antiinflammatory activity against mouse RAW264.7 cells assessed as downregulation of LPS-stimulated COX2 protein expression pretreated for 1 hrs followed by LPS addition and measured after 24 hrs by Western blot analysis; assay type: functional, cell-based; how it was run: as §4
[18] = tested on: RAW264.7; test: Antiinflammatory activity against mouse RAW264.7 cells assessed as inhibition of LPS-stimulated NO production pretreated for 1 hrs followed by LPS addition and measured after 24 hrs by Griess reagent based assay; assay type: functional, cell-based
How it was run: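 RAW264.7 cells at about 1×10^4 cells/well, grown 12 h. Pretreated 1 h at 2.5, 5 or 10 μM, then LPS 25 ng/mL for 24 h. Supernatant mixed 1:1 with Griess reagent for 15 min at 37°C in the dark, A520 read. Nitrite quantified against 0–100 μM sodium nitrite standards.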

[19] = tested on: RAW264.7; test: Antiinflammatory activity against mouse RAW264.7 cells assessed as downregulation of LPS-stimulated iNOS protein expression at 20 uM pretreated for 1 hrs followed by LPS addition and measured after 24 hrs by Western blot analysis; assay type: functional, cell-based; how it was run: as §4
[20] = tested on: RAW264.7; test: Cytotoxicity against mouse RAW264.7 cells assessed as reduction in cell viability up to 50 uM incubated of WST assay; assay type: cell-based; how it was run: as §3
[21] = target: Transcription factor p65 (Mus musculus) (UniProt Q04207); test: Inhibition of LPS-stimulated NFkappaB p65 nuclear translocation in mouse RAW264.7 cells retreated for 1 hrs followed by LPS addition and measured after 30 mins by Western blot analysis; assay type: cell-based

O=C(O)Cc1ccccc1Nc1c(Cl)cccc1Cl
Activity [1]: Active

CCCCC/C=N/NC(=O)c1cn(Cc2ccc(Cl)cc2)c2ccccc12
inhibition [2]: Active | inhibition [3]: Active

C[C@@H]1C[C@H]2[C@@H]3CCC4=CC(=O)C=C[C@]4(C)[C@@]3(F)[C@@H](O)C[C@]2(C)[C@@]1(O)C(=O)CO
Activity [4]: Active | Activity [5]: Active

O=C(N/N=C/c1ccco1)c1cn(Cc2ccc(Cl)cc2)c2ccccc12
inhibition [2]: Active | inhibition [3]: Active

N#Cc1ccc(/C=N/NC(=O)c2cn(Cc3ccc(Cl)cc3)c3ccccc23)cc1
inhibition [6]: Active | inhibition [7]: Active | Activity [8]: Dose-dependent effect | Activity [9]: Dose-dependent effect | Activity [10]: Non-Toxic | Activity [11]: Dose-dependent effect | Activity [12]: Active | Activity [1]: Active | inhibition [2]: Active | inhibition [13]: Active | inhibition [3]: Active | Activity [14]: Dose-dependent effect | inhibition [15]: Active | Activity [16]: Non-Toxic | Activity [17]: Dose-dependent effect | inhibition [18]: Dose-dependent effect | Activity [19]: Active | Activity [20]: Non-Toxic | inhibition [21]: Dose-dependent effect
